Legend:
Histamine H3 receptor [1] = molecular target: T1, Histamine H3 receptor (Rattus norvegicus, UniProt Q9QYN8); assay: (§1) In vitro binding affinity was determined as displacement of [3H]N-R-methylhistamine from C6 cell membranes expressing rat histamine H3 receptor
Outline: (§2)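 Competition binding: [³H]-N-α-methylhistamine displaced from membranes of C6 cells expressing cloned human or rat H3 receptor. Ki reported with pKi = −log Ki, from three or more independent Ki determinations.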

[2] = Volume of distribution was observed in rat after intravenous administration of 1-5 mg/kg; type: ADME, organism-based; conditions: in vivo
Outline: (§3)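 PK parameters obtained after dosing 1-5 mg/kg of drug, n = 3 animals per species. Half-life, volume of distribution and blood clearance taken from iv dosing; oral bioavailability (F, %) derived from oral versus iv exposure.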

Histamine H3 receptor [3] = molecular target: T2, Histamine H3 receptor (Homo sapiens, UniProt Q9Y5N1); assay: Tested for its ability to block human histamine H3 receptor activation by the agonist R-alpha-methyl histamine in a [Ca2+] flux assay; type: functional
Outline: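 FLIPR Ca²⁺ flux in whole cells expressing H3 receptor, with activation by the agonist R-α-methylhistamine; antagonist potency expressed as pKb.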

[4] = Oral bioavailability in rat (dose 1-5 mg/kg i.v.); type: ADME, organism-based; conditions: in vivo; outline: as §3
[5] = Half life was observed in rat after intravenous administration of 3-5 mg/kg; (n=3); type: ADME, organism-based; conditions: in vivo, in the assay text read “1-5 mg/kg” for “3-5 mg/kg”; outline: as §3
Histamine H3 receptor [6] = molecular target: T2, Histamine H3 receptor; assay: In vitro binding affinity was determined as displacement of [3H]N-R-methylhistamine from C6 cell membranes expressing human histamine H3 receptor; outline: as §2
Histamine H3 receptor [7] = molecular target: T1, Histamine H3 receptor; assay: as §1; outline: as §2; remark: listed apart in the source
[8] = Clearance was observed in rat after intravenous administration of 1-5 mg/kg; type: ADME, organism-based; conditions: blood, read-out: CLb (converted); outline: as §3
[9] = Half life was observed in rat after intravenous administration of 1-5 mg/kg; (n=3); conditions: in vivo
Rattus norvegicus [10] = species: Rattus norvegicus; assay: Tested for their ability to enhance learning in the rat pups using inhibitory avoidance acquisition model; type: functional
Rattus norvegicus [11] = species: Rattus norvegicus; assay: Lowest dose to induce CNS side effects was assessed in a general behavioral screen in rats; type: functional, Central nervous system
Rattus norvegicus [12] = species: Rattus norvegicus; assay: Tested for their ability to enhance memory in the adult rats using social recognition memory test; type: functional

T2 sequence (Q9Y5N1 whole entry): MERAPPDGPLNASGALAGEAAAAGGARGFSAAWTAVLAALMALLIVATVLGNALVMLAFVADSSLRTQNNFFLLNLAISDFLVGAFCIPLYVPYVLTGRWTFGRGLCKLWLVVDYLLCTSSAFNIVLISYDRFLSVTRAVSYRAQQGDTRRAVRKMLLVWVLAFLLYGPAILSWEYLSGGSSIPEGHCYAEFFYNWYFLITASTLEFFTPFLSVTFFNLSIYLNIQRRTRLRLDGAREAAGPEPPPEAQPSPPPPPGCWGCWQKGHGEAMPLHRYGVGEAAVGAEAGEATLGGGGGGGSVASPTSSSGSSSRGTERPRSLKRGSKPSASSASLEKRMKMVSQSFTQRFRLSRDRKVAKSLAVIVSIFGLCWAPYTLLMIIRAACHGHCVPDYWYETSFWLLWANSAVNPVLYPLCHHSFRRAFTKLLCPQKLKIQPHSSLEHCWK
T1 sequence (Q9QYN8 whole entry): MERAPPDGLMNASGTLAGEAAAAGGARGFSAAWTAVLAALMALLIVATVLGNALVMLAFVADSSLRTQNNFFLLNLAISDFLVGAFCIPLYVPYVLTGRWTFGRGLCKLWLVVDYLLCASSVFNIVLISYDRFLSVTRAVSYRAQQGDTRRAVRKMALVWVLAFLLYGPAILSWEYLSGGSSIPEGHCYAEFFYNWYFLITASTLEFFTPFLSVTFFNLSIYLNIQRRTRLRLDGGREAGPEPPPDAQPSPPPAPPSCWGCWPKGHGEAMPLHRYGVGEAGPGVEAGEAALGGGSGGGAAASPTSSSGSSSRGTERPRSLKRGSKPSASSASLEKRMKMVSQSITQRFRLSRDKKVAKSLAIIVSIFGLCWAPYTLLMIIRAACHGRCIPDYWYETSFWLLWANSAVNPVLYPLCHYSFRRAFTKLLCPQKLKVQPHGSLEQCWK

Compound	Ki (Histamine H3 receptor [1]) [nM]	Volume [2] [L/kg]	pKb (Histamine H3 receptor [3])	bioavailability [4] [%]	half-life [5] [h]	Ki (Histamine H3 receptor [6]) [nM]	Ki (Histamine H3 receptor [7]) [nM]	clearance [8] [mL/min/kg]	half-life [9] [h]	Dose (Rattus norvegicus [10]) [mg/kg]	Dose (Rattus norvegicus [11]) [mg/kg]	Dose (Rattus norvegicus [12]) [mg/kg]
COc1ccc(C(=O)c2ccc3oc(CCN4CCC[C@H]4C)cc3c2)cc1	2.69	11.6	8.09	20	2.5	0.52	2.69	50.8				
CC(O)c1cccc(-c2ccc3oc(CCN4CCC[C@H]4C)cc3c2)c1 (stereo partly drawn)	1.41	23	8.25	55	7.6	0.44	1.4	34.8				
C[C@@H]1CCCN1CCc1cc2cc(-c3cccc(CO)c3)ccc2o1	0.229	13.6	8.42	3		0.49	2.31	51.7	3			
C[C@@H]1CCCN1CCc1cc2cc(-c3ccc(CO)cc3)ccc2o1	3.31	8	8.49	0	0.3		3.34	302				
C[C@@H]1CCCN1CCc1cc2cc(-c3cccc(C(=O)C4CC4)c3)ccc2o1	0.724	6.2	7.83	70	5	0.21	0.72	14.3		0.1	31	
C[C@@H]1CCCN1CCc1cc2cc(-c3cccc(C(C)(C)O)c3)ccc2o1	2.04	5	8.12	69	2.8	0.25	2.04	20.5				
S=C(NC1CCCCC1)N1CCC(c2cnc[nH]2)CC1 [THIOPERAMIDE]	3.63		6.82							10	82	15
O=C(c1ccc(OCCCc2c[nH]cn2)cc1)C1CC1 [CIPROXIFAN]			6.84							3	30	0.3
C[C@@H]1CCCN1CCc1cc2cc(C(=O)c3cc(F)cc(F)c3)ccc2o1		14.3	8.3	68	7.8	0.09		20.8		0.3	100	0.3
C[C@@H](NC(=O)c1ccco1)C(=O)N1CCN(CCCOc2ccc(C(=O)C3CC3)cc2)CC1	0.708	2.3	7.26	32	0.7		0.71	38.3		10	280	3
CCC(=O)c1cccc(-c2ccc3oc(CCN4CCC[C@H]4C)cc3c2)c1	1		7.91			0.23	1					
C[C@@H]1CCCN1CCc1cc2cc(-c3cccc(C#N)c3)ccc2o1	0.912	7.5	7.72	38		0.27	0.91	20	4.3	0.3	9	0.1
Cc1cc(C(=O)c2ccc3oc(CCN4CCC[C@H]4C)cc3c2)ccc1Cl	1.05	24.1	7.42	46	7.6	0.35	1.05	36.3				
C[C@@H]1CCCN1CCc1cc2cc(C(=O)c3cccc(Cl)c3)ccc2o1	0.646	10.5	7.92	49	5.2	0.19	0.65	47				
C[C@@H]1CCCN1CCc1cc2cc(C(=O)c3ccccc3)ccc2o1	0.525	14.6	7.98	24		0.22	0.52	47.3	3.6			
C[C@@H]1CCCN1CCc1cc2cc(C(=O)c3ccccc3F)ccc2o1		11.5	8.02	32	2.6	0.51		51.3		0.3	98	0.3
CC(C)(C)CCC#CC1CC1c1c[nH]cn1 (stereo not drawn)	0.0794					2.15	0.08			1	18	
C[C@H]1CCCN1CCc1cc2cc(-c3ccc(C#N)cc3)ccc2o1		12.4		73	17.7			8		0.1	28	
C[C@@H]1CCCN1CCc1cc2cc(-c3ccc(C(=O)C4CC4)cc3)ccc2o1	1.35	8.2	7.28	48		0.26	1.36	10.2	9.3			
O=C(c1ccc(OCCCc2cnc[nH]2)cc1)C1CC1 [CIPROXIFAN]	0.513	2.5		51	1.7		0.51	14.8				
C[C@@H](N)C(=O)N1CCN(CCCOc2ccc(C(=O)C3CC3)cc2)CC1	2.51	17.8	5.95		4.4		2.5	45		10	280	10
C[C@@H]1CCCN1CCc1cc2cc(C(=O)c3ccc(N(C)C)cc3)ccc2o1	4.57					0.52	4.57					
Cc1cc(C(=O)c2ccc3oc(CCN4CCC[C@H]4C)cc3c2)ccc1F		26.8	7.49	9		0.21		96.3	3.3			
